# Measured values reported in ChEMBL document CHEMBL5712912, “Abnormal overexpression of G9a in melanoma cells promotes cancer progression via upregulation of the Notch1 signaling pathway” (Aging (Albany NY), 2020).
# Active and inactive are the calls of the source. The rule behind the calls is not given here.
# How the values were obtained:
# [1] = test system: M14; test: Induction of apoptosis in human M14 cells overexpressing NICD assessed as reduction in Bcl-2 expression at 2 uM by Western blot analysis; assay type: functional, cell-based
# [2] = test system: A-375; test: Induction of apoptosis in human A-375 cells assessed as increase in cleaved Caspase-3 expression at 2 uM by Western blot analysis; assay type: functional, cell-based
# [3] = biological target: T1, Histone-lysine N-methyltransferase EHMT2 (Homo sapiens) (UniProt Q96KQ7); test: Inhibition of G9a in human M14 cells overexpressing NICD assessed as reduction in AKT phosphorylation at 2 uM by Western blot analysis; assay type: cell-based
# T1 sequence (whole entry): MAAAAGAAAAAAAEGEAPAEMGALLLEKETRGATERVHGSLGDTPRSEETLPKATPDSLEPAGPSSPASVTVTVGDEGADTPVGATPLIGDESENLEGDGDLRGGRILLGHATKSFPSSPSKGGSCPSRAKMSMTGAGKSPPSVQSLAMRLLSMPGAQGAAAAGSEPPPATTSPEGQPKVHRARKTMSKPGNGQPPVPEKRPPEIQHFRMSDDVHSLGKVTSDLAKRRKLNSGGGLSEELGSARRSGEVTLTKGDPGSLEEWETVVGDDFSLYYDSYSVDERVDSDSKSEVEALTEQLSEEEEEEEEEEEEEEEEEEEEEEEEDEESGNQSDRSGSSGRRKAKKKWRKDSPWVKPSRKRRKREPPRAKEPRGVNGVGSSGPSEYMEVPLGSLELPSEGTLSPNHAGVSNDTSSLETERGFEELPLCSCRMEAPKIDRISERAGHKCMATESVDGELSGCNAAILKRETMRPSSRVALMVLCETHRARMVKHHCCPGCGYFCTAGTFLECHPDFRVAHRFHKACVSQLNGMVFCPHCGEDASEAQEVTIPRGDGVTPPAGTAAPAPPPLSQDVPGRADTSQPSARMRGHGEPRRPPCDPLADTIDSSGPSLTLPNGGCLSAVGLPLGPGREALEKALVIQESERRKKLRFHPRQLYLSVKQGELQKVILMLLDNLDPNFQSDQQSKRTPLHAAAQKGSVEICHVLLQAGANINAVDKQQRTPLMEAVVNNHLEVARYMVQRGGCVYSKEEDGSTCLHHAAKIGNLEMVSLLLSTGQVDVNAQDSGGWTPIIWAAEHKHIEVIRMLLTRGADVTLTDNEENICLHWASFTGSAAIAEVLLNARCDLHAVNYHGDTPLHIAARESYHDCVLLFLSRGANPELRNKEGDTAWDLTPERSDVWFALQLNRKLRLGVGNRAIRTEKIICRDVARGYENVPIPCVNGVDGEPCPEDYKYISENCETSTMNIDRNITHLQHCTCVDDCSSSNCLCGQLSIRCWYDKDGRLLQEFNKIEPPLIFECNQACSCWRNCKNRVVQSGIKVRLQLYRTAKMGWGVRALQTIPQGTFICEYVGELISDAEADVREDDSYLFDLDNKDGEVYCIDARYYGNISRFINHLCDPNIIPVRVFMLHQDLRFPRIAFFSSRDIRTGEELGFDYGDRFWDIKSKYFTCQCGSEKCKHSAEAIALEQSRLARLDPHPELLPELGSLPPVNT
# [4] = biological target: T1, Histone-lysine N-methyltransferase EHMT2 (Homo sapiens); test: Inhibition of G9a in human A-375 cells assessed as reduction in AKT phosphorylation at 2 uM by Western blot analysis; assay type: cell-based
# [5] = test system: A-375; test: Cytotoxicity against human A-375 cells assessed as reduction in cell viability by CCK-8 assay; assay type: functional, cell-based
# How it was run: (§1)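 CCK8 proliferation assay. M14 or A375 cells, NICD plasmid-transfected where stated, were seeded at about 1000 cells per well, with 0.1% DMSO-treated cells as control. CCK8 reagent was added every 24 h and incubated 90 min at 37 °C, then OD read at 450 nm to build a proliferation curve. IC50 came from a dose-dependent viability series in A375.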
# [6] = test system: A-375; test: Cytotoxicity against human A-375 cells assessed as effect on cell survival at <0.5 nM by CCK-8 assay; assay type: functional, cell-based
# [7] = biological target: T1, Histone-lysine N-methyltransferase EHMT2 (Homo sapiens); test: Inhibition of G9a in human A-375 cells assessed as decrease in H3K9me2 expression at 2 uM by Western blot analysis; assay type: cell-based
# [8] = test system: A-375; test: Induction of apoptosis in human A-375 cells overexpressing NICD assessed as increase in cleaved Caspase-3 expression at 2 uM by Western blot analysis; assay type: functional, cell-based
# [9] = test system: M14; test: Induction of apoptosis in human M14 cells overexpressing NCID assessed as early apoptotic cells by Annexin V-FITC/PI staining based flow cytometry (Rvb-0.43%); assay type: functional; settings: dose 2 µM
# [10] = test system: M14; test: Antiinvasive activity against human M14 cells overexpressing NICD at 2 uM by transwell assay; assay type: functional, cell-based
# How it was run: (§2)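 Transwell assay in M14 or A375 cells cultured in high-glucose DMEM with 10% FBS and penicillin/streptomycin; NICD overexpression plasmid transfected with Lipofectamine 2000. Invasion inserts coated with Matrigel diluted 1:6 in serum-free 1640 medium and set at 37 °C for 4 h; migration inserts uncoated, 5000 cells seeded. Control cells received DMSO. Migrated or invaded cells counted.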
# [11] = test system: M14; test: Antiproliferative activity against human M14 cells assessed as reduction in cell proliferation at 2 uM by CCK-8 assay; assay type: functional, cell-based; how it was run: as §1
# [12] = biological target: T1, Histone-lysine N-methyltransferase EHMT2 (Homo sapiens); test: Inhibition of G9a in human A-375 cells assessed as decrease in Notch1 expression at 2 uM by Western blot analysis; assay type: cell-based
# [13] = test system: M14; test: Induction of apoptosis in human M14 cells assessed as early apoptotic cells at 2 uM by Annexin V-FITC/PI staining based flow cytometry (reference value: 0.43%); assay type: functional
# [14] = test system: M14; test: Induction of apoptosis in human M14 cells overexpressing NCID assessed as live cells by Annexin V-FITC/PI staining based flow cytometry (Rvb-95.1%); assay type: functional; settings: dose 2 µM
# [15] = test system: M14; test: Antimigratory activity against human M14 cells overexpressing NICD at 2 uM by transwell assay; assay type: functional, cell-based; how it was run: as §2
# [16] = test system: A-375; test: Induction of apoptosis in human A-375 cells overexpressing NICD assessed as reduction in Bcl-2 expression at 2 uM by Western blot analysis; assay type: functional, cell-based
# [17] = biological target: T1, Histone-lysine N-methyltransferase EHMT2 (Homo sapiens); test: Inhibition of G9a in human M14 cells assessed as reduction in AKT phosphorylation at 2 uM by Western blot analysis; assay type: cell-based
# [18] = test system: M14; test: Induction of apoptosis in human M14 cells assessed as necrotic cells at 2 uM by Annexin V-FITC/PI staining based flow cytometry (reference value: 1.34%); assay type: functional
# [19] = test system: A-375; test: Antitumor activity against human A-375 cells xenografted in nude mouse assessed as tumor growth inhibition at 5 mg/kg, ip administered every other day for 10 days measured post-last dose by caliper method; assay type: functional, organism-based; settings: time 10.0 day
# How it was run: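 Male nude mice, 6 weeks old, were given A375 cells (2X 106) subcutaneously. After one week, animals with palpable xenografts were randomised into two groups: DMSO vehicle, or compound at 5 mg/kg i.p. every other day for 10 days. Tumour volume was measured, and body weight was monitored.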
# [20] = test system: A-375; test: Induction of apoptosis in human A-375 cells assessed as early apoptotic cells at 2 uM by Annexin V-FITC/PI staining based flow cytometry (reference value: 0.43%); assay type: functional
# [21] = test system: A-375; test: Antiproliferative activity against human A-375 cells assessed as reduction in cell proliferation at 2 uM by CCK-8 assay; assay type: functional, cell-based; how it was run: as §1
# [22] = test system: M14; test: Induction of apoptosis in human M14 cells overexpressing NICD assessed as increase in cleaved Caspase-3 expression at 2 uM by Western blot analysis; assay type: functional, cell-based
# [23] = test system: M14; test: Induction of apoptosis in human M14 cells overexpressing NCID assessed as late apoptotic cells by Annexin V-FITC/PI staining based flow cytometry (Rvb-3.10%); assay type: functional; settings: dose 2 µM
# [24] = test system: A-375; test: Induction of apoptosis in human A-375 cells overexpressing […] assessed as live cells by Annexin V-FITC/PI staining based flow cytometry (Rvb-95.1%); assay type: functional; settings: dose 2 µM
smiles,measurement,setting,value
COc1cc2c(NC3CCN(C(C)C)CC3)nc(N3CCC(F)(F)CC3)nc2cc1OCCCN1CCCC1,Activity,[1],inactive
same,Activity,[2],Active
same,inhibition,[3],inactive
same,inhibition,[4],Active
same,Activity,[5],Dose-Dependent Effect
same,IC50,[5],3.06 µM
same,Activity,[6],inactive
same,inhibition,[7],Active
same,Activity,[8],inactive
same,Activity,[9],0.75%
same,Activity,[10],inactive
same,Activity,[11],Active
same,inhibition,[12],Active
same,Activity,[13],4.8%
same,Activity,[14],94.9%
same,Activity,[15],inactive
same,Activity,[16],inactive
same,inhibition,[17],Active
same,Activity,[18],0.27%
same,TGI,[19],Active
same,Activity,[20],4.8%
same,Activity,[21],Active
same,Activity,[22],inactive
same,Activity,[23],3.59%
same,Activity,[24],94.9%
